Screening results: PubChem, Johns Hopkins Ion Channel Center
TRPC4 potent: positive allosteric modulators of TRPC4, primary screen, cell-based, mouse TRPC4beta, HEK293 mu-opioid, Fluo-4 calcium. B-score at 10 µM. DAMGO EC20, Fluo-4 Ca2+ flux; active compounds read high. AID 2227, 2009. Short transient receptor potential channel 4 (Mus musculus), Q9QUQ5. 310,000 tested, 0.42% active;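 active = B-score of calcium response area above 5 SD of library B-scores, with initial fluorescence ratio within 5 SD of library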;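 note: B-score of integrated fluorescence ratio over time as area under calcium response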
TRPC6 inh: mouse TRPC6 channel inhibitors, primary screen, cell-based, HEK293, membrane potential dye | B-score at 10 µM | 310,000 tested, 1.1% active | ACh-evoked depolarization; active compounds read low | Short transient receptor potential channel 6 (Mus musculus), Q61143 | AID 2553, 2010;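 active = B-score under library mean minus 3 SD, initial fluorescence not abnormally high, positive integrated signal ratio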;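 note: B-score derived from integrated fluorescence ratio over the kinetic read; more negative B-score means stronger inhibition of depolarization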
Target sequence (Q61143 whole entry, looked up): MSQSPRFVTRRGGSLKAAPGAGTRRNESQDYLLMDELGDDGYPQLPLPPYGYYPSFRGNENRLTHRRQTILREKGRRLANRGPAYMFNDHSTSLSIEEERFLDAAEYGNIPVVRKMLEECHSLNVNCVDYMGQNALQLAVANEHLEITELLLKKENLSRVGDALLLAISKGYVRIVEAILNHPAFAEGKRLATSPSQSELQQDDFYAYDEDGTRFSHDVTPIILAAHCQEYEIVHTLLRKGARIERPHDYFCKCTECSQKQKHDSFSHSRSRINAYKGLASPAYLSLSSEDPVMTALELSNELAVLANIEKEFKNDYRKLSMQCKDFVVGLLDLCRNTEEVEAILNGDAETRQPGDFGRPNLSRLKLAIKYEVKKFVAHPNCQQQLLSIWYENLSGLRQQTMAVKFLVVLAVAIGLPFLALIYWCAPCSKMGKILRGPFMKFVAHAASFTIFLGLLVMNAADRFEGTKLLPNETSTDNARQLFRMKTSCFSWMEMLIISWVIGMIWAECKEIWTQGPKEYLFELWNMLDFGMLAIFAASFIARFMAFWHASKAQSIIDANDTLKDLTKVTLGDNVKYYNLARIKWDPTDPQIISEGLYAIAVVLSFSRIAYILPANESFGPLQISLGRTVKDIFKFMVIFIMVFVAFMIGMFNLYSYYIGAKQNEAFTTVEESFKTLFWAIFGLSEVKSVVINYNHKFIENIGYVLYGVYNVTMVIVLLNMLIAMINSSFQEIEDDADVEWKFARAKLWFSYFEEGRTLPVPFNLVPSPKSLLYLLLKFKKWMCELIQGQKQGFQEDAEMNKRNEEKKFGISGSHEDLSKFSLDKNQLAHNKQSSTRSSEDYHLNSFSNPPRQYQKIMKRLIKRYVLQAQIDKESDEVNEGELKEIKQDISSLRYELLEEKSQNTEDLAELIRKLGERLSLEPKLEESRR
TRPC6 activator: mouse TRPC6 channel activators, primary screen, cell-based, HEK293, membrane potential dye; 310,000 tested, 0.13% active; B-score at 10 µM; HEK293-TRPC6 membrane potential dye fluorescence; active compounds read high; Short transient receptor potential channel 6 (Mus musculus), Q61143;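 active = B-score of the integrated fluorescence ratio above library mean plus 3 SD, and starting fluorescence ratio within library mean plus 5 SD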;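 note: higher score means more depolarization so channel activation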
TRPC4 inh: inhibitors of mouse TRPC4 channel, primary screen, Fluo4 calcium, HEK293 TRPC4beta/mu-opioid cells; Short transient receptor potential channel 4 (Mus musculus), Q9QUQ5; DAMGO-evoked Fluo4 calcium flux; active compounds read low; B-score at 10 µM; 300,000 tested, 0.39% active;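 active = B-score over 3 SD under the library average, no early fluorescence shift, positive overall ratio signal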
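Signal: kinetic Fluo4 fluorescence imaging of calcium influx. Material: stable TRPC4beta/mu-opioid receptor HEK293 cells. Probe or stimulus: DAMGO in two steps, submaximal then maximal.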
TRPC4 agonist: activators of mouse TRPC4 channel, primary screen, Fluo4 calcium, HEK293 TRPC4beta/mu-opioid cells; Fluo4 calcium fluorescence; active compounds read high; Short transient receptor potential channel 4 (Mus musculus), Q9QUQ5; 310,000 tested, 0.49% active; AID 2237, 2010; B-score at 10 µM;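 active = B-score above 5 SD of library B-scores, and initial fluorescence ratio not above library mean plus 5 SD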;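 note: positive B-score marks a calcium rise read as TRPC4 activation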
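Technique: kinetic Fluo4 calcium fluorescence; Test system: TRPC4beta and mu-opioid receptor HEK293 stable cells; Measure: B-scored integrated calcium fluorescence ratio; Benchmarks: low control buffer alone, high control maximal DAMGO; Schedule: 45 min room-temperature Fluo4 loading, 110 s read.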
TRPC4 sel inh 2: mouse TRPC4 off-target activity of TRPC6 inhibitors, second screen | shares compounds with TRPC6 inh | HEK293 TRPC4/MOR, membrane potential dye fluorescence; channel activated by saturating DAMGO dose | inhibition, % at 10 µM | 920 tested, 42% active | AID 2776;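 active = compounds whose fluorescence signal differed from control wells by over 3 SD, either direction, in both duplicate plates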
TRPC4 spec: mouse TRPC4 modulation by TRPC6 hits, confirmation, selectivity assay for TRPC6 inhibitor project, cell-based, HEK293 TRPC4/mu-opioid, membrane potential dye; shares compounds with TRPC6 inh; membrane potential fluorescence; activity change, negative = inhibition, % at 10 µM; 920 tested, 61% active; AID 2777, 2010;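 active = rise or fall in signal beyond 3 SD of buffer-only wells in both replicate plates, either sign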;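 note: integrated kinetic ratio of fluorescence range over baseline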
HEK293 MPD ctr 2-1: nonspecific membrane potential effects, parental HEK293, confirmation, counter-screen for TRPC6 inhibitor project, cell-based, second counter screen. 920 tested, 31% active. signal change vs control, % at 10 µM. shares compounds with TRPC6 inh. parental HEK293 membrane potential dye fluorescence; maximal acetylcholine challenge after compound addition;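 active = membrane potential signal moving either way by over 3 SD of the maximum-effect control, in both duplicate plates, meaning non-specific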
HEK293 MPD ctr-1: membrane potential modulation in parental HEK293, confirmation, counter-screen for TRPC6 inhibitor project, cell-based; shares compounds with TRPC6 inh; parental HEK293 membrane potential dye fluorescence; membrane potential signal change, % at 10 µM; 920 tested, 60% active; AID 2780, 2010;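 active = membrane potential signal shifting up or down by more than 3 SD of buffer-only wells, on both duplicate plates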
HEK293 MPD ctr-2: parental HEK293 membrane potential modulation, confirmation, counter-screen for TRPC6 modulator project, cell-based; shares compounds with TRPC6 inh; membrane potential signal change, % at 10 µM; 2,400 tested, 51% active; membrane potential dye fluorescence;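 active = membrane potential signal moves up or down beyond 5 SD from buffer-only wells, on both duplicate plates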
HEK293 MPD ctr 2-2: parental HEK293 nonspecific activity of TRPC6 modulators, second screen | shares compounds with TRPC6 inh | AID 488926 | membrane potential dye fluorescence; after compound, maximal acetylcholine stimulation | inhibition, % at 10 µM | 2,400 tested, 14% active;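 active = membrane potential signal drops by more than 5 SD from the mean control signal, in both duplicate plates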;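 note: plate controls were acetylcholine ECmax control wells for no effect and buffer only wells for full effect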
TRPC4 ctr mod: TRPC4 modulation by TRPC6 hit compounds, confirmation, selectivity assay for TRPC6 modulator project, cell-based, HEK293 TRPC4/mu-opioid, membrane potential dye, mouse. AID 488927, 2010. shares compounds with TRPC6 inh. percent change from control (negative = decrease, positive = increase), % at 10 µM. 2,400 tested, 69% active. membrane potential fluorescence;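 active = membrane potential signal moved up or down beyond 5 SD of buffer control wells, in both duplicate plates, actives on both sides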;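 note: plate controls were assay buffer wells for no effect and DAMGO maximal-effect wells for full effect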
TRPC4/MOR inh 2: mouse TRPC4 off-target activity of TRPC6 modulators, second screen | 2,400 tested, 55% active | HEK293 TRPC4/mu-opioid, membrane potential dye fluorescence; stimulated with maximal-effect DAMGO | shares compounds with TRPC6 inh | inhibition, % at 10 µM;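 active = drop in membrane potential signal beyond 5 SD of the control wells in both duplicate plates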;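 note: TRPC4 counter screen for TRPC6 hits run under conditions tuned for TRPC6 not TRPC4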
TRPC6 inh conf: mouse TRPC6 channel inhibitors, confirmation, HEK293 cells, membrane potential dye, duplicate. shares compounds with TRPC6 inh. ACh-evoked depolarization. inhibition, % at 10 µM. 3,300 tested, 43% active. AID 488960, 2010;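 active = fluorescence ratio falls more than 5 SD below the full-stimulation control mean, in both duplicate runs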;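 note: integrated fluorescence ratio of peak minus minimum over baseline after agonist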
TRPC6 act confirm: mouse TRPC6 channel activators, confirmation, HEK293 cells, membrane potential dye, duplicate; 2,800 tested, 11% active; AID 488961, 2010; activation, % at 10 µM; shares compounds with TRPC6 inh; HEK293-TRPC6 membrane potential dye fluorescence, FDSS;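 active = ratio signal rise beyond 5 SD above unstimulated control wells' mean, seen in both duplicate runs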;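 note: plate controls were buffer EC0 wells for no effect and acetylcholine ECmax response for full effect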
Active calls of the source: *; i = inactive; · = not tested or not shown. Most compounds without a hit are left out; they make up all but 2.3% or so of the library.

SMILES	TRPC4 potent	TRPC6 inh	TRPC6 activator	TRPC4 inh	TRPC4 agonist	HEK293 MPD ctr-2	HEK293 MPD ctr 2-2	TRPC4 ctr mod	TRPC4/MOR inh 2	TRPC6 inh conf	TRPC6 act confirm	others
COc1cc(/C=N/NC(=O)Cn2nc([N+](=O)[O-])cc2C)cc(Br)c1OCc1ccccc1	i	-5.1*	i	i	i	i	i	i	i	i	i
COc1ccc(-c2cc3nc4n(c(=O)c3s2)CCC4)cc1	i	i	i	i	i	·	·	·	·	·	·
CC(C)n1cc(CN2CCCC(CO)(Cc3cccc(Cl)c3)C2)cn1 (stereo unspecified)	i	i	i	i	i	·	·	·	·	·	·
CCOC(=O)c1ccc2nc(C)cc(Nc3cccc(C(=O)O)c3)c2c1	i	i	i	i	i	·	·	·	·	·	·
C=CCc1cc(Cl)ccc1OCCN(C)C	i	-5*	i	·	i	i	i	8.0%*	i	i	i
Clc1ccc(-n2nnc(-c3ncc[nH]3)n2)cc1Cl	i	i	i	i	i	·	·	·	·	·	·
O=S(=O)(c1ccc(C(F)(F)F)cc1)N1CCN(CCc2ccccc2)CC1	i	i	i	i	i	·	·	·	·	·	·
CCN(CC(=O)Nc1cc(Cl)ccc1C)C(=O)CCS(=O)(=O)c1ccc(C)cc1	i	-5.5*	i	i	i	i	i	13%*	i	i	i
Fc1ccc2[nH]c3c(c2c1)CN(C(=S)NCc1ccccc1)CC3	i	-12*	i	i	i	·	·	·	·	127%*	·	TRPC4 sel inh 2=i;TRPC4 spec=-13%*;HEK293 MPD ctr 2-1=i;HEK293 MPD ctr-1=i
